For experiment [1], the system named is GLC4 cell line. Kind of experiment: Cytotoxic effect against GLC4 (human small cell lung carcinoma cell line) using the microculture tetrazolium (MTT) assay based on continuous incubation. It counts as functional. In a few lines:
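GLC4 cells in exponential growth (>90% viable by trypan blue) seeded at 3750/well in RPMI 1640 + 10% FCS; compounds from 200× DMSO stocks, final DMSO ≤0.25%, top concentration 100 μM, present continuously for 4 days at 37 °C, 5% CO2. MTT added for 3 h 45 min, formazan dissolved in DMSO, absorbance 520 nm; IC50 = 50% growth inhibition; n=3 separate experiments.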

Experiment [2] has as its system GLC4 cell line. Nature of the experiment: Cytotoxic effect against GLC4 (human small cell lung carcinoma cell line) using the microculture tetrazolium (MTT) assay based on 2 hr incubation. It counts as functional. Summed up: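 GLC4 SCLC cells (suspension, RPMI 1640 + 10% heat-inactivated FCS, 37 °C, 5% CO2), exponential phase, >90% viable; 3750 cells/well. Compounds diluted from 200× DMSO stocks (≤0.25% DMSO final), up to 100 μM; exposed 2 h, washed three times, then cultured 4 days. MTT 3 h 45 min, formazan in DMSO, A520; IC50 from % growth inhibition, triplicate separate experiments.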

pIC50: −log10 of the molar value.

Broadly, the pIC50 is the IC50 on a negative log10 scale, so that one unit is a factor of ten. Low readings indicate a large IC50, high ones a small IC50.

With `O=C1C[C@@H](C2(c3ccc4c(c3)OCO4)SCCCS2)CO1`, in experiment [1] (Homo sapiens, GLC4), the pIC50 was 4.44. The same measure, in the same setting: the value for `COc1cc(C[C@H]2C(=O)O[C@@H](OC3CC(C)CCC3C(C)C)[C@@H]2C(Sc2ccccc2)(Sc2ccccc2)c2ccc3c(c2)OCO3)ccc1OCc1ccccc1` (stereo partly drawn) was under 4.00. Regarding `COc1cc([C@@H]2c3cc4c(c(OC)c3[C@H](O)[C@H]3COC(=O)[C@H]23)OCO4)cc(OC)c1OC`, the pIC50 in experiment [2] (Homo sapiens, GLC4, 2 h) is 6.60; in experiment [1] (Homo sapiens, GLC4), 7.22. Take `COc1ccc(C[C@H]2[C@H](OC3CC(C)CCC3C(C)C)OC(=O)[C@@H]2Cc2ccc(OC)c(OC)c2)cc1OC` (stereo partly drawn): the pIC50 in experiment [1] (Homo sapiens, GLC4) is 4.46. On the same count and under the same terms, the value for `COc1c(C2([C@@H]3CC(=O)O[C@H]3OC3CC(C)CCC3C(C)C)SCCCS2)ccc2c1OCO2` (stereo partly drawn) was 4.54; that for `COc1cc([C@@H](O)[C@H]2C(=O)O[C@@H](OC3CC(C)CCC3C(C)C)[C@@H]2C2(c3ccc4c(c3OC)OCO4)SCCCS2)cc(OC)c1OCc1ccccc1` (stereo partly drawn) was 4.32; that for `CO[C@@H]1OC(=O)[C@H](Cc2ccc3c(c2)OCO3)[C@H]1C(Sc1ccccc1)(Sc1ccccc1)c1ccc2c(c1)OCO2` was under 4.00. For `COc1cc([C@@H]2c3cc4c(cc3C[C@H]3COC(=O)[C@@H]32)OCO4)cc(OC)c1OC` [DESOXYPODOPHYLLOTOXIN], the pIC50 in experiment [2] (Homo sapiens, GLC4, 2 h) is 6.92; in experiment [1] (Homo sapiens, GLC4) it was 8.10. Consider `COc1cc([C@@H]2c3cc4c(cc3[C@H](O[C@@H]3O[C@H](CO)[C@@H](O)[C@H](O)[C@H]3O)[C@H]3COC(=O)[C@H]23)OCO4)cc(OC)c1OC`, for which the pIC50 is 4.24 in experiment [2] (Homo sapiens, GLC4, 2 h) and 5.00 in experiment [1] (Homo sapiens, GLC4). Take `COc1cc([C@@H](O)[C@H]2C(=O)O[C@@H](OC3CC(C)CCC3C(C)C)[C@@H]2C2(c3ccc(O)c(O)c3OC)SCCCS2)cc(OC)c1OCc1ccccc1` (stereo partly drawn): the pIC50 was under 4.00 in experiment [2] (Homo sapiens, GLC4, 2 h) and 5.00 in experiment [1] (Homo sapiens, GLC4). For the compound `COc1cc(C[C@H]2C(=O)OC[C@@H]2Cc2ccc3c(c2)OCO3)ccc1O`, the pIC50 in experiment [2] (Homo sapiens, GLC4, 2 h) is under 4.00; in experiment [1] (Homo sapiens, GLC4), 5.19. Take `COc1cc([C@@H]2c3cc4c(cc3[C@H](O)[C@H]3COC(=O)[C@H]23)OCO4)cc(OC)c1OC` [PODOFILOX]: the negative logarithm of the IC50 (pIC50) in experiment [2] (Homo sapiens, GLC4, 2 h) was 6.82; in experiment [1] (Homo sapiens, GLC4), 7.22. With CISPLATIN, the values for the negative logarithm of the IC50 (pIC50) in experiment [2] (glc4) and in experiment [1] (glc4) were 5.34 and 5.96, respectively. `COc1c(C2([C@H]3COC(=O)C3)SCCCS2)ccc2c1OCO2` showed a pIC50 in experiment [1] (Homo sapiens, GLC4) of 4.27. Consider `COc1cc([C@@H]2c3cc4c(cc3[C@@H](O[C@@H]3O[C@@H]5CO[C@@H](C)O[C@H]5[C@H](O)[C@H]3O)[C@H]3COC(=O)[C@H]23)OCO4)cc(OC)c1O` [ETOPOSIDE], for which the pIC50 is 5.40 in experiment [2] (Homo sapiens, GLC4, 2 h) and 6.09 in experiment [1] (Homo sapiens, GLC4). The compound `CC1CCC(C(C)C)C(O[C@@H]2OC(=O)[C@H](Cc3ccc4c(c3)OCO4)[C@H]2Cc2ccc3c(c2)OCO3)C1` (stereo partly drawn) showed a pIC50 in experiment [1] (Homo sapiens, GLC4) of 4.36. The same measure, in the same setting: the value for `CC1CCC(C(C)C)C(O[C@@H]2OC(=O)[C@H](Cc3ccc4c(c3)OCO4)[C@H]2C(Sc2ccccc2)(Sc2ccccc2)c2ccc3c(c2)OCO3)C1` (stereo partly drawn) was 4.40. As to `COc1cc([C@@H](O)[C@H]2C(=O)O[C@@H](OC3CC(C)CCC3C(C)C)[C@@H]2C2(c3ccc4c(c3OC)OCO4)SCCCS2)cc(OC)c1OC` (stereo partly drawn), the pIC50 was 4.12 in experiment [2] (Homo sapiens, GLC4, 2 h) and 5.06 in experiment [1] (Homo sapiens, GLC4).

As to `COc1cc([C@@H]2c3cc4c(cc3[C@@H](O[C@@H]3O[C@@H]5CO[C@@H](c6cccs6)O[C@H]5[C@H](O)[C@H]3O)[C@H]3COC(=O)[C@H]23)OCO4)cc(OC)c1O` [TENIPOSIDE], the pIC50 in experiment [2] (Homo sapiens, GLC4, 2 h) is 5.55; in experiment [1] (Homo sapiens, GLC4), 6.32. Turning to `COc1cc([C@@H]2c3cc4c(cc3[C@H](O)[C@H]3COC(=O)[C@H]23)OCO4)cc(OC)c1O`, the pIC50 in experiment [2] (Homo sapiens, GLC4, 2 h) is 5.51; in experiment [1] (Homo sapiens, GLC4), 7.52. The like results for `COc1cc([C@@H](O)[C@H]2C(=O)O[C@@H](OC3CC(C)CCC3C(C)C)[C@@H]2C(=O)c2ccc3c(c2OC)OCO3)cc(OC)c1OC` (stereo partly drawn) were, in that order, 5.14 and 5.77.

For the origin of these results see ChEMBL document CHEMBL1128578, “Synthesis and cytotoxicity of novel lignans” (J Med Chem, 1995).
